Bioassay records from PubChem BioAssay.
Only some compounds are listed: those with a hit (about 2.9% of all), similar ones and a draw of the others.
HEK293 NFkB inh: lowers PMA/ionomycin-induced NF-kB signal in HEK293 cells | HEK-293 NF-kB luciferase reporter, luminescence | inhibition, % at 3 µM | 62,000 compounds, 0.21% hits | AID 465;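 active = inhibition above the mean of all tested compounds plus 3 SD, cut at about 40% in these data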;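 also: 0% = stimulated DMSO wells and 100% = 10 µM reference inhibitor 5653914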
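System: NF-kB luciferase reporter HEK-293 cells | Replication: Single test | Control set: DMSO vs reference inhibitor | Evaluation: % inhibition | Schedule: 1 h pretreatment, 16 h stimulation, 37 °C | Probe or stimulus: PMA with ionomycin | Compound dosing: One dose, 3 µM | Detection: Luciferase luminescence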
5HT1a ag: activates the human 5-HT1a serotonin receptor | 65,000 compounds, 0.56% hits | CHO 5-HT1a Ga15 NFAT-bla reporter, FRET ratio; 0% basal, 100% maximal reference agonist | P08908 | activation, % at 10 µM;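 active = activation above the screen-wide mean activation plus 3 SD, cut at about 19% in these data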;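 also: 0% = DMSO wells and 100% = 5-CT at EC100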
Target sequence (P08908 whole entry, looked up): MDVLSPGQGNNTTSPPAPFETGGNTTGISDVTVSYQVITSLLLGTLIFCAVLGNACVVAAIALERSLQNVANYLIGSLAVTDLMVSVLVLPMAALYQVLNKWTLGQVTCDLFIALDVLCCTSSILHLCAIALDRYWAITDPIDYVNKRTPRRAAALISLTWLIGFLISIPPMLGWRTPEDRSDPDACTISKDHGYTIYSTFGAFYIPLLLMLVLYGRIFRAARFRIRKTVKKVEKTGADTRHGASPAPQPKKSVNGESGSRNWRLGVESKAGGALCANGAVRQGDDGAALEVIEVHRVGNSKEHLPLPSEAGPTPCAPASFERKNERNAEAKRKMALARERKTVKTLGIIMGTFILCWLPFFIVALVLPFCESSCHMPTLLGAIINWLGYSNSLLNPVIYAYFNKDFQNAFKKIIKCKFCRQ
HTR1E agonist: agonists of human 5-HT1E serotonin receptor. CHO 5-HT1E Ga15 NFAT-bla reporter, FRET; 0% DMSO wells, 100% control agonist wells. P28566. 65,000 compounds, 0.69% hits. activation, % at 6 µM;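 active = activation above a set limit, the screen-wide mean activation plus 3 SD, cut at about 8.5% in these data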;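 also: 100% = positive control agonist at 1 µM giving full maximal response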
SK-BR-3 tox 24h: SK-BR-3 proliferation inhibitors | SK-BR-3 viability, CellTiter-Glo ATP luminescence, 24 h; hits give low values | viability, % at 10 µM | 41,000 compounds, 0.47% hits;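 active = viability at or below the median of all test compounds minus 3 SD, in both replicates if run twice, cut at about 45% in these data; inconclusive = duplicate replicates that disagree with each other; inactive = viability above that cutoff in every replicate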;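 also: 100% = median untreated cell wells and 0% = median positive control drug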
5HT1E antag: blocks the human 5-HT1E serotonin receptor; inhibition, % at 6 µM; 65,000 compounds, 0.99% hits; P28566; CHO 5-HT1E Ga15 NFAT-bla reporter, FRET, antagonist;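 active = inhibition above a set limit, the mean inhibition across every tested compound plus 3 SD, cut at about 29% in these data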;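 also: signal is the 460 over 535 nm emission ratio of beta-lactamase substrate; 0% = agonist plus DMSO wells and 100% = wells without agonist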
5-HT1A blocker: blocks the human serotonin 5-HT1a receptor | P08908 | CHO 5-HT1a Ga15 NFAT-bla reporter, antagonist mode | inhibition, % at 10 µM | 62,000 compounds, 0.68% hits;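 active = inhibition above the mean of all tested compounds plus 3 SD, cut at about 43% in these data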;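 also: receptor stimulated by 5-CT agonist at 100 nM near EC80; beta-lactamase reporter measured by ratiometric fluorescence of a cleavable substrate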
* hit, by the source's call; ? = inconclusive; . = no result given.

SMILES | HEK293 NFkB inh | 5HT1a ag | HTR1E agonist | SK-BR-3 tox 24h | 5HT1E antag | 5-HT1A blocker
c1cncc(-c2nc3cc(Cc4ccc5oc(-c6cccnc6)nc5c4)ccc3o2)c1 | 29 | 0 | 0 | 98 | 1 | 5
O=C(COC(=O)c1ccccc1S(=O)(=O)N1CCCCC1)NCC(F)(F)F | -19 | -5 | -1 | 86 | 29* | 12
Cc1ccc(S(=O)(=O)C(C#N)c2nc3ccccc3nc2N2CCCCC2)cc1 (stereo not drawn) | 10 | 3 | 1 | 79 | -7 | 3
Nc1nonc1C(=O)NCCNCc1cc(Br)ccc1OCc1ccccc1F | 16 | -1 | 0 | 80 | 12 | 52*
O=C(c1ccc(Cl)cc1)c1ccc(OCC(O)CN2CCOCC2)cc1 (stereo not drawn) | 0 | 0 | 9.1* | 69 | 6 | 1
CCOC(=O)c1oc2ccccc2c1NC(=O)c1ccccc1OC | 2 | -1 | 0 | . | 47* | 49*
CCOC(=O)C1CCN(c2ncnc3c2cnn3-c2ccc(Cl)cc2)CC1 | . | 3 | 0 | 92 | -4 | .
O=C(NCN1CCN(c2ccccc2F)CC1)c1ccccc1 | 14 | -2 | 10* | 58 | -2 | 15
CCCC(=O)NC(c1ccco1)c1cc(Cl)c2cccnc2c1O (stereo not drawn) | 15 | -5 | -1 | . | 5 | 29
COc1cc(C2c3c(n[nH]c3C)C(=O)N2c2ccc(Br)cc2)ccc1O (stereo not drawn) | 4 | -4 | 0 | 92 | -6 | 3
CCOC(=O)C1CCCN(C(=O)c2cc3nc(-c4cccc(OC)c4)cc(C(F)(F)F)n3n2)C1 (stereo not drawn) | 5 | 4 | 0 | 90 | 35* | 5
COc1ccc(C(O)C(CN2CCOCC2)c2ccccc2)cc1F (stereo not drawn) | 10 | 0 | 0 | 90 | -1 | -7
COCc1cc(C)nc(Nc2ccc(C)c(C)c2)c1C#N | 0 | -1 | 0 | . | -4 | -9
Cc1ccc2oc3c(c(=O)c2c1)C(c1cccc(Br)c1)N(Cc1ccco1)C3=O (stereo not drawn) | -3 | 0 | -1 | 91 | -9 | 0
Cc1cccc(NC(=O)C2CCCN(c3nc(C)cc(C)n3)C2)c1 (stereo not drawn) | 0 | 0 | 13* | . | -6 | -2
CC(C(=O)N1c2ccc(F)cc2CCC1C)N1C(=O)c2ccccc2C1=O (stereo not drawn) | 6 | 1 | -2 | 85 | -3 | 22
CCOC(=O)COc1cccc2c(=O)n(CC(=O)NCc3ccc4c(c3)OCO4)ccc12 | 21 | 2 | 1 | . | 47* | 6
COc1ccccc1-c1nnc(Nc2nc3c(OC)cccc3s2)o1 | 6 | -5 | 1 | 75 | 53* | 51*
COC(=O)c1cc(CC(=O)c2ccc(O)cc2O)c(C)o1 | 2 | 284* | 0 | . | 6 | 5
CN(C)c1ccnc(NCc2ccccc2)c1C#N | 1 | 20* | 0 | . | 10 | 10
CCCCCCNc1cc2n(c(=O)n1)CCc1cc(OC)c(OC)cc1-2 | 8 | 1 | 0 | 86 | 39* | 0
CCOc1ccc(CC(=O)Nc2c(C(N)=O)oc3ccccc23)cc1OCC | 15 | -1 | 0 | 34* | 16 | 1
O=C(NCc1ccco1)c1cccc2ccccc12 | 2 | -3 | -1 | 65 | 11 | 9
CSc1nc(-c2ccccc2O)nc(-c2ccccc2O)n1 | 7 | -3 | 0 | 99 | -15 | 18
CC(=O)c1cccc(S(=O)(=O)N(CCCO)Cc2cc3ccc(C)cc3[nH]c2=O)c1 | 16 | 0 | 0 | 99 | -5 | -4
SMILES | HEK293 NFkB inh | 5HT1a ag | HTR1E agonist | SK-BR-3 tox 24h | 5HT1E antag | 5-HT1A blocker
Cn1cccc1P(=O)(c1cccn1C)c1cccn1C | 3 | -2 | 0 | . | -1 | -15
O=C(O)C1CCCCC1C(=O)N1CC=C(c2ccccc2)CC1 (stereo not drawn) | 18 | 6 | 22* | . | 3 | 3
COc1ccc(-c2ccc(SCC(=O)N3CCCC3)nn2)cc1OC | 6 | -2 | 0 | 89 | 30* | -3
OC1CCN(Cc2cccc(Oc3ccccc3)c2)CC1 | 6 | -2 | 1 | . | 5 | -2
CC1(C)Cc2c(c(N3CCCC3)nc3sc4c(N5CCN(CCO)CC5)ncnc4c23)CO1 | 8 | 6 | 1 | 95 | 41* | -6
COc1cccc(N2CCN(c3ncnc4c3[nH]c3ccc(F)cc34)CC2C)c1 (stereo not drawn) | . | -2 | -2 | 5.7* | 104* | .
CCN1C=C(C(=O)OC)C(c2cccc(C)c2)C(C(=O)OC)=C1 | 10 | 20* | 6 | 93 | -5 | -19
CCN1C=CC(=C2C(=O)c3ccccc3C2=O)C=C1 | 50* | 3 | -2 | . | 3 | 10
CC1CCN(CCCNC(=O)c2cc3sccc3n2C)CC1 | 19 | 4 | 2 | 42* | -11 | -7
Oc1c(CN2CCN(c3ccccn3)CC2)cc(Cl)c2cccnc12 | 21 | -3 | 2 | 75 | 54* | 54*
CCC(C)(C)n1nnnc1C(c1cccc(C#N)c1)N1CCN(c2cccc(C)c2C)CC1 (stereo not drawn) | 10 | -2 | 10* | 96 | -2 | 18
Cc1ccc2[nH]c3c(c2c1)CN(C(=O)CN1CCN(c2ccccc2F)CC1)CC3 | 11 | 2 | 0 | 86 | -6 | 1
CCOc1ccccc1Cn1c(=O)oc2ccc(C)cc21 | 18 | 1 | -3 | 87 | 8 | 21
O=c1c2ccccc2nc2n1CCN2Cc1ccc(Cl)cc1 | 8 | 0 | 0 | . | 5 | 17
O=C(NCc1ccccc1)C1CC2CCCC(C1)C2=O (stereo not drawn) | 8 | 0 | 0 | 92 | -1 | -8
CCN(CC)CCOC(=O)c1cccc(Cl)c1 | 0 | -4 | 2 | 107 | 6 | 17
CC1CCc2nn(CC(=O)NC3CCCC3)cc2C1 (stereo not drawn) | 4 | 40* | 0 | . | -8 | -13
Cc1nnc(Sc2nc(Sc3nnc(C)s3)nc(N3CCN(C)CC3)n2)s1 | 39 | 4 | -1 | 100 | 68* | 78*
Cc1ccc(SCCNC(=O)CN2C(=O)c3ccccc3S2(=O)=O)cc1 | 13 | 1 | -1 | 89 | -8 | -4
Cc1cc(C(C)(C)C)cc(C)c1CC1=NCCN1 | . | 43* | 89* | 78 | -3 | .
O=C(Cn1cc2c(n1)CCCCC2)NC1CCN(Cc2ccccc2)CC1 | 15 | 29* | 0 | . | -1 | 7
O=C(CSc1nc2ccccc2c(=O)[nH]1)N1CCOCC1 | 2 | 12 | 1 | 24* | -7 | 1
CCCCOc1ccc(Cl)cc1CSc1nnc(CC)n1N | 10 | -2 | 0 | 103 | -2 | 3
COc1cc2c(cc1OC)-c1cc(NC3CCCCCCC3)nc(=O)n1CC2 | 29 | 2 | 0 | 84 | 52* | 29
COCc1cc(C)nc(Nc2ccc(C)cc2C)c1C#N | 0 | -3 | -1 | 38* | 2 | 23
Cc1cc(/C=N/n2cnnc2)c(C)n1-c1cccc(Cl)c1 | -6 | -1 | -1 | 117 | -3 | -1
C=CCn1c(SCC(=O)Nc2sccc2C(N)=O)nc2sc(C)c(C)c2c1=O | -2 | 6 | 1 | . | 33* | -1
